Reference: ChEMBL document CHEMBL1125825, “Hydrophobicity parameters for platinum complexes” (J Med Chem, 1991)

Key:
[1] = Partition coefficient (logP); format: physicochemical; details: octanol/water
Method in brief: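 Octanol/water shake-flask partitioning used equal phase volumes shaken at 300 agitations/min at 37 °C. Phases were separated at various times, and Pt in each phase was measured by graphite-furnace atomic absorption. P is the octanol Pt concentration divided by the aqueous Pt concentration, reported as log P, with the mean ± range of 6-10 independent experiments.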

P388 = assay: Optimal dose evaluated for antitumor activity against P388 murine leukemia cells in female DBA/2 mice.; format: functional, cell-based; details: Mus musculus
Method in brief: (§1)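 P388 murine leukemia model in female DBA/2 mice given 10^6 cells on day 0. A single treatment was given on day 1 with the platinum complex freshly dissolved in 0.4% Klucel. T/C is the median survival time of treated mice relative to untreated controls.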

Mus musculus = species on record: Mus musculus; assay: Median survival time of treated mice with respect to untreated controls.; format: functional, organism-based; method in brief: as §1

Substance | logP [1] | Optimal dose (P388) | T/C (Mus musculus)
CISPLATIN [listing 1 of 2 here] | -2.19 |  | 
CISPLATIN [listing 2 of 2 here] |  | 27 µmol/kg | 200%
cis-di-amonium, di-nitarte platinum (II) [listing 1 of 2 here] | -3.36 |  | 
cis-di-amonium, di-nitarte platinum (II) [listing 2 of 2 here] |  | 3.5 µmol/kg | 123%
cis-di-cyclobutyleamino,di-chloro platinum (II) [listing 1 of 2 here] | 0.36 |  | 
cis-di-cyclobutyleamino,di-chloro platinum (II) [listing 2 of 2 here] |  | 147 µmol/kg | 199%
cis-di-cycloheptylamino,di-nitrate platinum (II) [listing 1 of 2 here] | -0.35 |  | 
cis-di-cycloheptylamino,di-nitrate platinum (II) [listing 2 of 2 here] |  | 92 µmol/kg | 133%
cis-di-cyclohexylamino,di-nitrate platinum (II) [listing 1 of 2 here] | -0.91 |  | 
cis-di-cyclohexylamino,di-nitrate platinum (II) [listing 2 of 2 here] |  | 97 µmol/kg | 173%
cis-di-cyclopentylamino, dichloro platinum (II) [listing 1 of 2 here] | 0.81 |  | 
cis-di-cyclopentylamino, dichloro platinum (II) [listing 2 of 2 here] |  | 572 µmol/kg | 172%
cis-di-cyclopentyleamino,di-nitrate platinum (II) [listing 1 of 2 here] | -1.14 |  | 
cis-di-cyclopentyleamino,di-nitrate platinum (II) [listing 2 of 2 here] |  | 51 µmol/kg | 193%
cis-di-isopropyleamino,dichloro platinum (II) | -0.32 |  | 
cis-di-methylamino, di-nitrate platinum (II) [listing 1 of 2 here] | -3.28 |  | 
cis-di-methylamino, di-nitrate platinum (II) [listing 2 of 2 here] |  | 26 µmol/kg | 161%
cis-di-methylamino,di-chloro platinum (II) [listing 1 of 2 here] | -1.68 |  | 
cis-di-methylamino,di-chloro platinum (II) [listing 2 of 2 here] |  | 76 µmol/kg | 175%
cis-di-pyridinium (4-acetyle),di-nitrate platinum (II) | -1.41 |  | 
cis-di-pyridinium (4-chloro),di-nitrate platinum (II) [listing 1 of 2 here] | -1.06 |  | 
cis-di-pyridinium (4-chloro),di-nitrate platinum (II) [listing 2 of 2 here] |  | 183 µmol/kg | 130%
cis-di-pyridinium (4-diaminomethane),di-nitrate platinum (II) [listing 1 of 2 here] | -0.83 |  | 
cis-di-pyridinium (4-diaminomethane),di-nitrate platinum (II) [listing 2 of 2 here] |  | 495 µmol/kg | 110%
cis-di-pyridinium (4-methanol),di-nitrate platinum (II) | -2.13 |  | 
cis-di-pyridinium,dinitrate platinum (II) [listing 1 of 2 here] | -1.59 |  | 
cis-di-pyridinium,dinitrate platinum (II) [listing 2 of 2 here] |  | 105 µmol/kg | 125%
